Values after ≈ are worked out from the molar mass of the structure shown.
Columns and labels:
Candida albicans [1] = assay: Antifungal activity against Candida albicans ATCC 90023 incubated for 48 hrs by two-fold broth dilution analysis; format: functional
Outline: (§1)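 Stock solutions in DMSO, diluted to 0.25–512 µg/mL; two-fold serial broth dilution in 96-well plates. Fungi grown on modified Sabouraud chloramphenicol agar (1% peptone, 2% glucose, […]). Incubated 48 h at 37 °C, then MIC (µg/mL) recorded. Fluconazole and polyoxin B as positive controls; each group tested in triplicate.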

Cryptococcus neoformans [2] = assay: Synergistic antifungal activity against Cryptococcus neoformans ATCC 32719 assessed as fractional inhibitory concentration index in presence of Polyoxin B by checkerboard method; format: functional
Outline: (§2)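 Checkerboard combined with two-fold broth dilution, pairing test compound with fluconazole or polyoxin B. FIC index = (MIC A combined/MIC A alone) + (MIC B combined/MIC B alone); >2 antagonistic, 1–2 additive, ≤1 synergistic. Three independent repeats.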

Candida albicans [3] = assay: Synergistic antifungal activity against Candida albicans ATCC 90023 assessed as fractional inhibitory concentration index in presence of fluconazole by checkerboard method; format: functional; outline: as §2
[4] = Inhibition of Candida tropicalis ATCC 750 chitin synthase using UDP-GlcNAc as substrate
Outline: (§3)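 Chitin synthase prepared from C. tropicalis ATCC 750 by low- and high-speed centrifugation. DMSO stocks (10 mg/mL) diluted in 50 mM Tris-HCl pH 7.5; test concentrations 300–9.375 µg/mL. Chitin synthesized in WGA-coated wells, bound with WGA-HRP, washed, developed with TMB/H2O2, stopped with 2 M H2SO4, OD read. Duplicate; polyoxin B positive control.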

Candida albicans [5] = assay: Antifungal activity against Candida albicans ATCC 76615 incubated for 48 hrs by two-fold broth dilution analysis; format: functional; outline: as §1
Candida tropicalis = assay: Inhibition of Candida tropicalis ATCC 750 chitin synthase at 300 ug/ml using UDP-GlcNAc as substrate relative to control; settings: dose 300.0 µg/ml; outline: as §3
Escherichia coli = assay: Antibacterial activity against Escherichia coli JM 109
Cryptococcus neoformans [6] = assay: Antifungal activity against Cryptococcus neoformans ATCC 32719 incubated for 48 hrs by two-fold broth dilution analysis; format: functional; outline: as §1
Aspergillus flavus [7] = assay: Synergistic antifungal activity against Aspergillus flavus ATCC 16870 assessed as fractional inhibitory concentration index in presence of fluconazole by checkerboard method; format: functional; outline: as §2
Aspergillus fumigatus [8] = assay: Synergistic antifungal activity against Aspergillus fumigatus GIMCC 3.19 assessed as fractional inhibitory concentration index in presence of fluconazole by checkerboard method; format: functional; outline: as §2
Bacillus subtilis = assay: Antibacterial activity against Bacillus subtilis ATCC 6633; format: functional
Outline: (§4)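 Two-fold serial broth dilution in 96-well plates following National Committee standards; compounds tested at different concentrations. Medium: beef extract peptone (1% peptone, 0.3% beef extract, 0.5% NaCl). Incubation 18–24 h. MIC recorded; streptomycin and norfloxacin as control drugs; each group tested in triplicate.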

Pseudomonas aeruginosa = assay: Antibacterial activity against Pseudomonas aeruginosa ATCC 9027; format: functional; outline: as §4
Aspergillus flavus [9] = assay: Antifungal activity against Aspergillus flavus ATCC 16870 incubated for 48 hrs by two-fold broth dilution analysis; format: functional; outline: as §1
Aspergillus fumigatus [10] = assay: Antifungal activity against Aspergillus fumigatus GIMCC 3.19 incubated for 48 hrs by two-fold broth dilution analysis; format: functional; outline: as §1
Aspergillus fumigatus [11] = assay: Synergistic antifungal activity against Aspergillus fumigatus GIMCC 3.19 assessed as fractional inhibitory concentration index in presence of Polyoxin B by checkerboard method; format: functional; outline: as §2
Staphylococcus aureus [12] = assay: Antibacterial activity against Staphylococcus aureus ATCC 25923; format: functional; outline: as §4
Candida albicans [13] = assay: Synergistic antifungal activity against Candida albicans ATCC 76615 assessed as fractional inhibitory concentration index in presence of fluconazole by checkerboard method; format: functional; outline: as §2
Cryptococcus neoformans [14] = assay: Synergistic antifungal activity against Cryptococcus neoformans ATCC 32719 assessed as fractional inhibitory concentration index in presence of fluconazole by checkerboard method; format: functional; outline: as §2
Staphylococcus aureus [15] = assay: Antibacterial activity against methicillin-resistant Staphylococcus aureus N. 315; format: functional
Outline: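 Two-fold serial broth dilution in 96-well plates per national clinical standard; beef extract peptone medium (1% peptone, 0.3% beef extract, 0.5% NaCl, […]). Compounds from DMSO stock diluted to test concentrations; incubation 18–24 h. MIC recorded; each group tested independently in triplicate.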

Candida albicans [16] = assay: Synergistic antifungal activity against Candida albicans ATCC 90023 assessed as fractional inhibitory concentration index in presence of Polyoxin B by checkerboard method; format: functional; outline: as §2
Aspergillus flavus [17] = assay: Synergistic antifungal activity against Aspergillus flavus ATCC 16870 assessed as fractional inhibitory concentration index in presence of Polyoxin B by two-fold broth dilution checkerboard method; format: functional; outline: as §2
Proteus vulgaris = assay: Antibacterial activity against Bacillus proteus ATCC 8427; format: functional; outline: as §4
Candida albicans [18] = assay: Synergistic antifungal activity against Candida albicans ATCC 76615 assessed as fractional inhibitory concentration index in presence of Polyoxin B by checkerboard method; format: functional; outline: as §2
[19] = Noncompetitive inhibition of Candida tropicalis ATCC 750 chitin synthase using […] as substrate by Lineweaver-Burk plot
Outline: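 Same WGA-capture chitin synthase assay, run with UDP-GlcNAc at 0.5, 1.0, 1.5 and 2.0 mM and inhibitor at 0, 0.032, 0.126 and 0.25 mM. Inhibition type read from Lineweaver-Burk plots; Ki taken from the intersection of the lines.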

With `COc1ccccc1NC(=O)/C=C/C(=O)NC1Cc2ccccc2NC1=O` (configuration not stated) the MIC (Candida albicans [1]) was 1 mg/L (≈ 2.74 µM), the “fractional inhibitory concentration index (FICI)” value (Cryptococcus neoformans [2]) was 1 and the “fractional inhibitory concentration index (FICI)” value (Candida albicans [3]) was 0.5. For the same compound, the IC50 [4] was 160 µM, the MIC (Candida albicans [5]) was 1 mg/L (≈ 2.74 µM) and the inhibition (Candida tropicalis) was 82.3%. The MIC (Escherichia coli) was 256 mg/L (≈ 701 µM), the MIC (Cryptococcus neoformans [6]) was 8 mg/L (≈ 21.9 µM) and the “fractional inhibitory concentration index (FICI)” value (Aspergillus flavus [7]) was 1. For the same compound, the “fractional inhibitory concentration index (FICI)” value (Aspergillus fumigatus [8]) was 0.375, the MIC (Bacillus subtilis) was 256 mg/L (≈ 701 µM) and the MIC (Pseudomonas aeruginosa) was 512 mg/L (≈ 1400 µM). The MIC (Aspergillus flavus [9]) was 2 mg/L (≈ 5.47 µM), the MIC (Aspergillus fumigatus [10]) was 4 mg/L (≈ 10.9 µM) and the “fractional inhibitory concentration index (FICI)” value (Aspergillus fumigatus [11]) was 0.375. For the same compound, the MIC (Staphylococcus aureus [12]) was 128 mg/L (≈ 350 µM), the “fractional inhibitory concentration index (FICI)” value (Candida albicans [13]) was 0.75 and the “fractional inhibitory concentration index (FICI)” value (Cryptococcus neoformans [14]) was 0.5. For the same compound, the MIC (Staphylococcus aureus [15]) was 256 mg/L (≈ 701 µM), the “fractional inhibitory concentration index (FICI)” value (Candida albicans [16]) was 0.375 and the “fractional inhibitory concentration index (FICI)” value (Aspergillus flavus [17]) was 0.75. The MIC (Proteus vulgaris) was 256 mg/L (≈ 701 µM) and the “fractional inhibitory concentration index (FICI)” value (Candida albicans [18]) was 0.5.
With `Cc1cccc(NC(=O)/C=C/C(=O)NC2Cc3ccccc3NC2=O)c1` (configuration not stated) the MIC (Candida albicans [1]) was 1 mg/L (≈ 2.86 µM), the “fractional inhibitory concentration index (FICI)” value (Cryptococcus neoformans [2]) was 2 and the “fractional inhibitory concentration index (FICI)” value (Candida albicans [3]) was 0.5. The IC50 [4] was 90 µM, the MIC (Candida albicans [5]) was 2 mg/L (≈ 5.72 µM) and the inhibition (Candida tropicalis) was 78.3%. The MIC (Escherichia coli) was 512 mg/L (≈ 1470 µM), the MIC (Cryptococcus neoformans [6]) was 64 mg/L (≈ 183 µM) and the “fractional inhibitory concentration index (FICI)” value (Aspergillus flavus [7]) was 1.5. The “fractional inhibitory concentration index (FICI)” value (Aspergillus fumigatus [8]) was 0.75, the MIC (Bacillus subtilis) was 256 mg/L (≈ 733 µM) and the MIC (Pseudomonas aeruginosa) was 512 mg/L (≈ 1470 µM). For the same compound, the MIC (Aspergillus flavus [9]) was 2 mg/L (≈ 5.72 µM), the MIC (Aspergillus fumigatus [10]) was 4 mg/L (≈ 11.4 µM) and the “fractional inhibitory concentration index (FICI)” value (Aspergillus fumigatus [11]) was 0.75. The MIC (Staphylococcus aureus [12]) was 128 mg/L (≈ 366 µM), the “fractional inhibitory concentration index (FICI)” value (Candida albicans [13]) was 1.5 and the “fractional inhibitory concentration index (FICI)” value (Cryptococcus neoformans [14]) was 1.5. For the same compound, the MIC (Staphylococcus aureus [15]) was 512 mg/L (≈ 1470 µM), the “fractional inhibitory concentration index (FICI)” value (Candida albicans [16]) was 0.375 and the “fractional inhibitory concentration index (FICI)” value (Aspergillus flavus [17]) was 1. For the same compound, the Ki [19] was 120 µM, the MIC (Proteus vulgaris) was 256 mg/L (≈ 733 µM) and the “fractional inhibitory concentration index (FICI)” value (Candida albicans [18]) was 1.
